Test results: ChEMBL document CHEMBL1138621, “Inhibition of tRNA-dependent ligase MurM from Streptococcus pneumoniae by phosphonate and sulfonamide inhibitors” (Bioorg Med Chem, 2009)
Active and inactive are the calls of the source. The calls are words filed in the database; no cut-off is given here.

Legend:
Streptococcus pneumoniae [1] = assay: Inhibition of penicillin-resistant Streptococcus pneumoniae 159 recombinant MurM at 1 mM by liquid scintillation counting
[2] = Inhibition of penicillin-resistant Streptococcus pneumoniae 159 recombinant MurM by liquid scintillation counting
Streptococcus pneumoniae [3] = assay: Antibacterial activity against penicillin- resistant Streptococcus pneumoniae 159 at 1 mM by NCCLS method; type: functional, organism-based
Method in brief: (§1)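 Growth inhibition in liquid culture per NCCLS protocol, compounds at 1–5 mM final concentration; strains tested: S. pneumoniae 159 and pn16, S. aureus MRSA and MSSA, E. faecalis, M. flavus, E. coli.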

Staphylococcus aureus [4] = assay: Antimicrobial activity against methicillin-resistant Staphylococcus aureus expressing femABX gene at 1 to 5 mM by NCCLS method; type: functional, organism-based; method in brief: as §1
Staphylococcus aureus [5] = assay: Antimicrobial activity against methicillin-susceptible Staphylococcus aureus expressing femABX gene at 1 to 5 mM by NCCLS method; type: functional, organism-based; method in brief: as §1
Enterococcus faecalis = assay: Antimicrobial activity against Enterococcus faecalis expressing femABX gene at 1 to 5 mM by NCCLS method; type: functional, organism-based; method in brief: as §1
Micrococcus flavus = assay: Antimicrobial activity against Micrococcus flavus expressing femABX gene at 1 to 5 mM by NCCLS method; type: functional, organism-based; method in brief: as §1
[6] = biological target: T1, Alanine--tRNA ligase (Streptococcus pneumoniae serotype 4 (strain ATCC BAA-334 / TIGR4)) (UniProt Q97Q48); assay: Inhibition of Streptococcus pneumoniae alanyl tRNA synthetase expressed in Escherichia coli BL21 (DE3) assessed as formation of [3H]alanyl tRNA at 1 mM
T1 sequence (whole entry): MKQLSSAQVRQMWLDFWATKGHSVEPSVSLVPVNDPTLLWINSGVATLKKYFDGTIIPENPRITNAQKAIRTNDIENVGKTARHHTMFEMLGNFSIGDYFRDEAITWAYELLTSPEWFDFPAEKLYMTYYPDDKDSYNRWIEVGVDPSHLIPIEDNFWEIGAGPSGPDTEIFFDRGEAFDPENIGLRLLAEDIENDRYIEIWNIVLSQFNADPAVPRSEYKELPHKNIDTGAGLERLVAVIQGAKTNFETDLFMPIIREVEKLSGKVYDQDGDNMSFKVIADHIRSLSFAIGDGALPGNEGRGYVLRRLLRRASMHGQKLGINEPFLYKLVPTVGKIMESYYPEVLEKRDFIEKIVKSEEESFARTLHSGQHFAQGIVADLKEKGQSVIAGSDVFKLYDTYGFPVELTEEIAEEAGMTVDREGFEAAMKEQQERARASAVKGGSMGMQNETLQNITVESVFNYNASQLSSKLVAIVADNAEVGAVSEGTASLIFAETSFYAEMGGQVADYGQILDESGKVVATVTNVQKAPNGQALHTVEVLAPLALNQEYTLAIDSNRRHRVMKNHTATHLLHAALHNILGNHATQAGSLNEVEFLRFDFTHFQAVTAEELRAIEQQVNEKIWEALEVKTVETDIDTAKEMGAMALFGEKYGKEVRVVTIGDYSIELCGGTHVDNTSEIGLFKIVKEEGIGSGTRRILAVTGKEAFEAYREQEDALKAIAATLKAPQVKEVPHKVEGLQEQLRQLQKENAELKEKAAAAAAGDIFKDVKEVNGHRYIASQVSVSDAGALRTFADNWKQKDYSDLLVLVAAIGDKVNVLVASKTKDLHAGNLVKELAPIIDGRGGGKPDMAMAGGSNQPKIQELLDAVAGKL

[7] = biological target: T2, Serine--tRNA ligase (Streptococcus pneumoniae serotype 4 (strain ATCC BAA-334 / TIGR4)) (UniProt Q97SG0); assay: Inhibition of Streptococcus pneumoniae seryl tRNA synthetase expressed in Escherichia coli BL21 (DE3) assessed as formation of [3H]seryl tRNA at 1 mM
T2 sequence (whole entry): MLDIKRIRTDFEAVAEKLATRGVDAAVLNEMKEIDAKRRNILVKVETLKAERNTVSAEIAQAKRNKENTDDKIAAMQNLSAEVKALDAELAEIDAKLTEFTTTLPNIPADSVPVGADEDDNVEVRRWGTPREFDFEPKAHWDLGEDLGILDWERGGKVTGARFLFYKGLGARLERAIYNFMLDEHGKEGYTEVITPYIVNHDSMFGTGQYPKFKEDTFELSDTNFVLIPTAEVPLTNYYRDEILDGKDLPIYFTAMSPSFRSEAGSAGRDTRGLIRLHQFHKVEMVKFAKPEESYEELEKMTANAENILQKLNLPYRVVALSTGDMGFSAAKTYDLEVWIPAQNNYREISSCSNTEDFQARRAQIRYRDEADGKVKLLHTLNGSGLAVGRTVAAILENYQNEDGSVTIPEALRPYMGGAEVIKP

[8] = biological target: T1, Alanine--tRNA ligase (Streptococcus pneumoniae serotype 4 (strain ATCC BAA-334 / TIGR4)); assay: Inhibition of Streptococcus pneumoniae alanyl tRNA synthetase expressed in Escherichia coli BL21 (DE3) assessed as formation of [3H]alanyl tRNA at 100 uM
[9] = biological target: T2, Serine--tRNA ligase (Streptococcus pneumoniae serotype 4 (strain ATCC BAA-334 / TIGR4)); assay: Inhibition of Streptococcus pneumoniae seryl tRNA synthetase expressed in Escherichia coli BL21 (DE3) assessed as formation of [3H]seryl tRNA at 100 uM

Row | SMILES | inhibition (Streptococcus pneumoniae [1]) [%] | Activity (Streptococcus pneumoniae [1]) | further results
1 | CNC(=O)OC[C@H]1O[C@@H](n2cnc3c(N)ncnc32)C[C@@H]1OP(=O)(O)C(C)N (stereo partly specified) | 3 |  | 
2 | COc1ccc(C[C@H](N)C(=O)N[C@H]2[C@@H](O)[C@H](n3cnc4c(N(C)C)ncnc43)O[C@@H]2CO)cc1 | 0 |  | 
3 | Nc1ncnc2c1ncn2[C@H]1C[C@H](O)[C@@H](CO)O1 | 13 |  | 
4 | COCCOP(=O)(NCCCC[C@H](NC(=O)OC(C)(C)C)C(=O)OC)C(C)NC(=O)OCc1ccccc1 (stereo partly specified) |  | inactive | 
5 | CC(NC(=O)OCc1ccccc1)P(=O)(O)O[C@H]1C[C@H](n2cnc3c(N)ncnc32)O[C@@H]1CO (stereo partly specified) | 0 |  | 
6 | CCCNP(=O)(OC)C(CC)NC(=O)OCc1ccccc1 (stereo unspecified) |  | inactive | 
7 | COC(=O)[C@H](CCCCNP(=O)(OC)C(NC(=O)OCc1ccccc1)c1ccccc1)NC(=O)OC(C)(C)C (stereo partly specified) |  | inactive | 
8 | Nc1ncnc2c1ncn2[C@H]1C[C@H](OP(=O)(O)O)[C@@H](CO)O1 | 15 |  | 
9 | CC(NC(=O)OCc1ccccc1)P(=O)(O)O[C@H]1C[C@H](n2cnc3c(N)ncnc32)O[C@@H]1CO[Si](C)(C)C(C)(C)C (stereo partly specified) | 0 |  | 
10 | CCCNP(=O)(OCCOC)C(C)NC(=O)OCc1ccccc1 (stereo unspecified) |  | inactive | 
11 | CC(N)P(=O)(O)O[C@H]1C[C@H](n2cnc3c(N)ncnc32)O[C@@H]1CO[Si](C)(C)C(C)(C)C (stereo partly specified) | 0 |  | 
12 | CCCCOP(=O)(NCCC)C(C)NC(=O)OCc1ccccc1 (stereo unspecified) |  | inactive | 
13 | CC(N)P(=O)(O)O[C@H]1C[C@H](n2cnc3c(N)ncnc32)O[C@@H]1CO (stereo partly specified) | 95 |  | IC50 ([2]; read-out: IC50): 100 µM; growth inhibition (GI) (Streptococcus pneumoniae [3]): inactive; Activity (Staphylococcus aureus [4]): inactive; Activity (Staphylococcus aureus [5]): inactive; Activity (Enterococcus faecalis): inactive; Activity (Micrococcus flavus): inactive; inhibition [6]: 22%; inhibition [7]: 28%; inhibition [8]: inactive; inhibition [9]: inactive
14 | CC(N)P(=O)(O)O[C@@H]1[C@H](O)[C@@H](CO)O[C@H]1n1cnc2c(N)ncnc21 (stereo partly specified) | 55 |  | IC50 ([2]; read-out: IC50): 780 µM
15 | CC(N)P(=O)(O)O[C@H]1[C@@H](O)[C@H](n2cnc3c(N)ncnc32)O[C@@H]1CO (stereo partly specified) |  |  | IC50 [2]: Not Active
16 | CC(NC(=O)OCc1ccccc1)P(=O)(O)O[C@H]1C[C@H](n2cnc3c(NC(=O)c4ccccc4)ncnc32)O[C@@H]1CO[Si](C)(C)C(C)(C)C (stereo partly specified) | 0 |  | 
17 | CCCNP(=O)(OC)C(C)NC(=O)OCc1ccccc1 (stereo unspecified) |  | inactive | 
18 | COC(=O)[C@H](CCCCNP(=O)(OC)C(C)NC(=O)OCc1ccccc1)NC(=O)OC(C)(C)C (stereo partly specified) |  | inactive | 
19 | CCCCOP(=O)(NCCCC[C@H](NC(=O)OC(C)(C)C)C(=O)OC)C(C)NC(=O)OCc1ccccc1 (stereo partly specified) |  | inactive | 
20 | CCCNP(=O)(OC)C(NC(=O)OCc1ccccc1)c1ccccc1 (stereo unspecified) |  | inactive | 
